Test [1] has as its target T1, Transient receptor potential cation channel subfamily M member 2 (Homo sapiens, UniProt O94759). Nature of the test: Antagonist activity at human TRPM2 expressed in HEK293 cells assessed as inhibition of ADPR-induced maximum outward potassium current at 100 uM at +15 mV by whole-cell patch-clamp electrophysiology. The format is cell-based. Summed up: (§1)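 Stable clonal HEK293 line expressing human TRPM2 (with EGFP, G418-selected). Whole-cell patch clamp at room temperature; bath had 140 mM NMDG, 1 mM Ca2+, pH 7.4; KCl/EGTA pipet solution held 200 nM free Ca2+. Channel was activated by 100 μM ADPR in the pipet, and analogue was added to the same pipet solution. Read-out: maximum outward current at +15 mV from repeated ramps every 5 s over 450 s.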
Background: The patch-clamp technique gives a direct electrical read-out from membranes.

The target of test [2] is T1, Transient receptor potential cation channel subfamily M member 2. As to the kind of experiment: Antagonist activity at human TRPM2 expressed in HEK293 cells assessed as inhibition of ADPR-induced maximum outward potassium current at +15 mV by whole-cell patch-clamp electrophysiology. The format is cell-based. Summed up:
as §1

For test [3] the target is unchanged. As to the kind of experiment: Antagonist activity at human TRPM2 expressed in HEK293 cells assessed as inhibition of ADPR-induced maximum outward potassium current at 900 uM at +15 mV by whole-cell patch-clamp electrophysiology. The format is cell-based. Summed up: as §1
The target is the same in test [4]. Nature of the test: Inhibition of TRPM2 (unknown origin).
Test [5] shares this target. As to the kind of experiment: Inhibition of human recombinant TRPM2.
Test [6] shares this target. Nature of the test: Partial antagonist activity at TRPM2 in human polymorphonuclear neutrophils assessed as reduction in fMLP-induced chemotaxis at 100 uM preincubated for 15 mins followed by fMLP-challenge by microscopic analysis. The method, boiled down: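 Primary human PMN at 3 × 10^6/mL, in Ca2+ buffer with 10% autologous plasma, were held 15 min at room temperature with 100 μM analogue in fibronectin-coated microfluidic chemotaxis slides. A 0→50 nM fMLP gradient was applied, and bright-field images were taken every 30 s for 1 h. Cells were tracked manually; read-out was displacement along the gradient.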

Test [7] shares this target. As to the kind of experiment: Partial antagonist activity at TRPM2 in human polymorphonuclear neutrophils assessed as reduction in A5 peptide-induced intracellular calcium accumulation at 100 uM preincubated for 15 mins followed by A5 peptide-challenge by fluorescence microscopic analysis relative to control. The format is cell-based. The arrangement: scale not given: the % may be the effect or the level left. Summed up:
(§2)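 Primary human PMN were used within 6 h of blood donation, loaded with 4 μM Fura-2/AM for 30 min at 37 °C, and plated on fibronectin/BSA-coated coverslips. Cells were preincubated 15 min at ambient temperature with 10 mM ascorbate plus 100 μM analogue. About 70 s into recording they were stimulated with 1 μM fMLP or 10 μM A5 peptide. Read-out: ratiometric Ca2+ imaging, single-cell traces synchronized to the first peak.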

The target is the same in test [8]. As to the kind of experiment: Partial antagonist activity at TRPM2 in human polymorphonuclear neutrophils assessed as reduction in fMLP-induced intracellular calcium accumulation at 100 uM preincubated for 15 mins followed by fMLP-challenge by fluorescence microscopic analysis relative to control. The format is cell-based. The arrangement: scale not given: the % may be the effect or the level left. The method, boiled down: as §2
On the technique in general: Calcium assays in cells follow changes in intracellular calcium, usually with a dye or a luminescent sensor.

Test [9] shares this target. As to the kind of experiment: Antagonist activity at human TRPM2 expressed in HEK293 cells assessed as partial inhibition of ADPR-induced maximum outward potassium current at +15 mV by whole-cell patch-clamp electrophysiology. The format is cell-based. Summed up:
as §1

Test [10] shares this target. As to the kind of experiment: Activation of TRPM2 (unknown origin). Summed up:
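Whole-cell patch clamp at room temperature on a HEK293 clone stably expressing human TRPM2 with EGFP (G418-selected). Bath solution: 140 mM NMDG, 5 mM KCl, 3.3 mM MgCl₂, 1 mM CaCl₂, HEPES pH 7.4. KCl pipet solution with free Ca²⁺ buffered to 200 nM by EGTA, plus 100 μM ADPR. Cells held at −50 mV with 140 ms ramps from −85 mV every 5 s for 450 s. Read-out was the maximum outward current at +15 mV.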

Test [11] shares this target. Nature of the test: Inhibition of human TRPM2 expressed in HEK293 cells assessed as inhibition of H2O2-induced intracellular calcium level by patch clamp technique. It counts as cell-based.
Test [12] has the same target. Nature of the test: Inhibition of TRPM2 (unknown origin) expressed in HEK293 cells assessed as inhibition of ADP-ribose-induced current by patch clamp technique. It counts as cell-based.
Test [13] shares this target. As to the kind of experiment: Inhibition of human TRPM2 expressed in HEK293 cells assessed as inhibition of ADP-ribose-induced current by patch clamp electrophysiology. It counts as cell-based. Summed up:
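Whole-cell patch clamp of a stable HEK293 clone co-expressing human TRPM2 and EGFP (G418-selected), at room temperature. Bath: 140 mM NMDG, 1 mM Ca²⁺, pH 7.4. Pipette: KCl-based with 200 nM free Ca²⁺ and 100 μM ADPR, with analogue added to it (0.1% DMSO for lipophilic ones). Voltage ramps from −85 mV every 5 s for 450 s. Maximum outward current at +15 mV is normalised to the ADPR control and fitted to a logistic curve for IC50.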

The source made the active and inactive calls. No cut-off for these calls is given here.

T1 sequence (O94759 whole entry): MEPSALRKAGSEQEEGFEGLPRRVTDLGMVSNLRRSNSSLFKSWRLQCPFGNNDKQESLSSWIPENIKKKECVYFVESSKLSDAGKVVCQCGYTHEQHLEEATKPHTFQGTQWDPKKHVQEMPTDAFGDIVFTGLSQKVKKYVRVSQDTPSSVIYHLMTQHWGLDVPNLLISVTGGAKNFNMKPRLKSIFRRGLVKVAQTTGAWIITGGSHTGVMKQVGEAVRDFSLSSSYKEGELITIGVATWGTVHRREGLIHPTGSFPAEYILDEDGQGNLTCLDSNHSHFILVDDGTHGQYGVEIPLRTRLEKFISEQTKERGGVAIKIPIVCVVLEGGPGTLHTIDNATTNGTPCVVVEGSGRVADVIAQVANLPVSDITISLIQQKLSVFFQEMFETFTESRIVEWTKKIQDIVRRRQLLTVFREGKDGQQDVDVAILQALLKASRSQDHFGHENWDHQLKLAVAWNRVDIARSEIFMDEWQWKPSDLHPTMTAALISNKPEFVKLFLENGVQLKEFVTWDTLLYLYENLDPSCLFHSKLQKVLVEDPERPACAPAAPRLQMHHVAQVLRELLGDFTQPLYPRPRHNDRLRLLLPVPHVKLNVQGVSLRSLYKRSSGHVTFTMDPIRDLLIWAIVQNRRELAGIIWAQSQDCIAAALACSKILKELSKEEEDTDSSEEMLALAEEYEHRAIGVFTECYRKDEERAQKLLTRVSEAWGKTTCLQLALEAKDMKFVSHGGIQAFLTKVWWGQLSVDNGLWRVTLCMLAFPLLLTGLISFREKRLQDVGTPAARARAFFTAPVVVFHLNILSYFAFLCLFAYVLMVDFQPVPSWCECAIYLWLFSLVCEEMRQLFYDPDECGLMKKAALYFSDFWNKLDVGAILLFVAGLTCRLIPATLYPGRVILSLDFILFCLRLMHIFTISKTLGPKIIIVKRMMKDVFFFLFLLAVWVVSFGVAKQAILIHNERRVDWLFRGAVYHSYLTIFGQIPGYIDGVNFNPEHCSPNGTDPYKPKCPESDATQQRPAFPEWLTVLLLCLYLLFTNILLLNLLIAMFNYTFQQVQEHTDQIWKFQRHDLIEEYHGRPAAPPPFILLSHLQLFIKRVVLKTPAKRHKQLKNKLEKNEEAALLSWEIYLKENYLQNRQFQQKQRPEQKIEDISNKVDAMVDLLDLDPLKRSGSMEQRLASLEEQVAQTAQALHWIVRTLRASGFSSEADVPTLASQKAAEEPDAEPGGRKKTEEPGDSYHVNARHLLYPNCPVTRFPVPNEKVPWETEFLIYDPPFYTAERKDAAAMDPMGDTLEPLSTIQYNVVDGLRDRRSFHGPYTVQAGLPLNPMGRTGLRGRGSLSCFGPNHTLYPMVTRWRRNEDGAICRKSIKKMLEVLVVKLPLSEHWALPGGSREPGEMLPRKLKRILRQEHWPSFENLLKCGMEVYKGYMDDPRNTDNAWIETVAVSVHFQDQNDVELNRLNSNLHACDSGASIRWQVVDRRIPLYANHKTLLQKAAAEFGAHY

For the compound `CCCCNc1c(NC[C@H]2O[C@@H](n3cnc4c(N)ncnc43)[C@H](O)[C@@H]2O)c(=O)c1=O`, the inhibition entry in [1] was “inactive”.

On to `Nc1ncnc2c1nc(Cl)n2[C@@H]1O[C@H](COP(=O)(O)O)[C@@H](O)[C@H]1O`, for which the IC50 result in [2] (hek293) is “Not Active”. Further, in test [3], the inhibition entry is “inactive”.

Turning to `Nc1ncnc2c1nc(Br)n2[C@@H]1O[C@H](COP(=O)(O)OP(=O)(O)OC[C@H]2OC(O)[C@H](O)[C@@H]2O)[C@@H](O)[C@H]1O` (stereo not given in full), the IC50 in [2] (read-out: IC50) is 300 µM.

On to `Nc1ncnc2c1nc(-c1ccsc1)n2[C@@H]1O[C@H](COP(=O)(O)OP(=O)(O)OC[C@H]2OC(O)[C@H](O)[C@@H]2O)[C@@H](O)[C@H]1O` (stereo not given in full), for which, in test [2] (read-out: IC50), the half-maximal inhibitory concentration (IC50) was determined as 51 µM.

`Clc1ccccc1C(c1ccccc1)(c1ccccc1)n1ccnc1` [CLOTRIMAZOLE] registered a half-inhibitory concentration (IC50) in test [4] of under 3 µM.

`Nc1ncnc2c1ncn2[C@@H]1O[C@H](COP(=O)(O)O)[C@@H](O)[C@H]1O` [ADENOSINE PHOSPHATE] displayed an IC50 in test [4] of 70 µM. Moreover, the inhibition entry in [3] was “inactive”.

Turning to `Nc1ncnc2c1nc(-c1ccccc1)n2[C@H]1C[C@H](O)[C@@H](COP(=O)(O)OP(=O)(O)OC[C@H]2OC(O)[C@H](O)[C@@H]2O)O1` (stereo not given in full), the IC50 in [2] (read-out: IC50) was 3 µM. Further, in test [3], the inhibition result is “Active”.

Consider `Cc1cccc(Nc2ccccc2C(=O)O)c1C` [MEFENAMIC ACID], for which the 50% inhibitory concentration (IC50) in test [5] worked out at 124 µM.

Turning to `Nc1ncnc2c1ncn2[C@@H]1O[C@H](CNc2c(NC3CCCC3)c(=O)c2=O)[C@@H](O)[C@H]1O`, the inhibition result in test [1] was “inactive”.

In the case of `Nc1ncnc2c1nc(-c1ccccc1)n2[C@@H]1O[C@H](COP(=O)(O)OP(=O)(O)OC[C@H]2OC(O)[C@H](O)[C@@H]2O)[C@@H](O)[C@H]1O` (stereo not given in full), in test [6], the result was Active. The IC50 in test [2] (read-out: IC50) came out at 11 µM. In addition, the Activity in [7] was 31.4%; in test [8], 31.8%.

Turning to `Nc1ncnc2c1nc(-c1ccccc1)n2[C@@H]1O[C@H](Cn2cc(COC[C@H]3OC(O)[C@H](O)[C@@H]3O)nn2)[C@@H](O)[C@H]1O` (stereo not given in full), the inhibition entry in test [1] was “inactive”.

As to `Nc1ncnc2c1nc(-c1ccc(CC(N)C(=O)O)cc1)n2[C@@H]1O[C@H](COP(=O)(O)O)[C@@H](O)[C@H]1O` (stereo not given in full), the inhibition entry in test [1] is “inactive”.

Regarding `O=C(O)c1cccnc1Nc1cccc(C(F)(F)F)c1` [NIFLUMIC ACID], the IC50 in [5] is 149 µM.

`COc1ncnc2c1ncn2[C@@H]1O[C@H](COP(=O)(O)OP(=O)(O)OC[C@H]2OC(O)[C@H](O)[C@@H]2O)[C@@H](O)[C@H]1O` (stereo not given in full): in test [2] (hek293), the IC50 result was “Not Active”.

Consider `Nc1ncnc2c1ncn2[C@@H]1O[C@H](COP(=O)(O)OP(=O)(O)OC2CCCC2)[C@@H](O)[C@H]1O`, for which the half-inhibitory concentration (IC50) in test [9] is under 900 µM.

As to `Nc1ncnc2c1cc(Br)n2[C@@H]1O[C@H](COP(=O)(O)OP(=O)(O)OC[C@H]2OC(O)[C@H](O)[C@@H]2O)[C@@H](O)[C@H]1O` (stereo not given in full), the IC50 entry in test [2] (hek293) was “Not Active”.

In the case of `Nc1ncnc2c1ncn2[C@@H]1O[C@H](COP(=O)(O)OP(=O)(O)OP(=O)(O)OC[C@H]2OC(O)[C@H](O)[C@@H]2O)[C@@H](O)[C@H]1O` (stereo not given in full), in test [3], the inhibition entry is “inactive”.

In the case of `Nc1ncnc2c1ncn2[C@@H]1O[C@H](CNc2c(NC[C@H]3O[C@@H](O)[C@H](O)[C@@H]3O)c(=O)c2=O)[C@@H](O)[C@H]1O`, the inhibition entry in [1] was “inactive”.

Compound `Nc1ncnc2c1ncn2[C@@H]1O[C@H](COP(=O)(O)OP(=O)(O)OC[C@H]2OC(O)[C@H](O)[C@@H]2O)[C@@H](O)[C@H]1O` (stereo not given in full) yielded an EC50 in test [10] of 100 µM.

Regarding `CCCCCc1ccc(/C=C/C(=O)Nc2ccccc2C(=O)O)cc1`, in test [11], the IC50 stood at 1.7 µM.

Take `Nc1ncnc2c1ncn2CCCCOP(=O)(O)OP(=O)(O)OC[C@H]1OC(O)[C@H](O)[C@@H]1O` (stereo not given in full): the inhibition entry in [1] was “inactive”.

Take `Nc1nc(F)nc2c1ncn2[C@@H]1O[C@H](COP(=O)(O)OP(=O)(O)OC[C@H]2OC(O)[C@H](O)[C@@H]2O)[C@@H](O)[C@H]1O` (stereo not given in full): in test [2] (hek293), the IC50 result was “Not Active”.

`CC(=O)c1cccc(-c2nc3c(N)ncnc3n2[C@@H]2O[C@H](COP(=O)(O)OP(=O)(O)OC[C@H]3OC(O)[C@H](O)[C@@H]3O)[C@@H](O)[C@H]2O)c1` (stereo not given in full): the IC50 in [2] (read-out: IC50) was found to be 49 µM.

For `O=c1[nH]cnc2c1ncn2[C@@H]1O[C@H](COP(=O)(O)OP(=O)(O)OC[C@H]2OC(O)[C@H](O)[C@@H]2O)[C@@H](O)[C@H]1O` (stereo not given in full), the concentration for half-maximal inhibition (IC50) entry in test [2] (hek293) is recorded as “Not Active”.

Consider COPPER, for which the IC50 in test [12] was 2.6 µM.

For `Nc1ncnc2c1nc(N)n2[C@@H]1O[C@H](COP(=O)(O)OP(=O)(O)OC[C@H]2OC(O)[C@H](O)[C@@H]2O)[C@@H](O)[C@H]1O` (stereo not given in full), the IC50 result in test [2] (hek293) is reported as “Not Active”.

As to `Clc1ccc(COC(Cn2ccnc2)c2ccc(Cl)cc2Cl)cc1` (stereo not given) [ECONAZOLE], the IC50 in [4] is under 3 µM.

Consider `O=c1[nH]cnc2c1ccn2[C@@H]1O[C@H](COP(=O)(O)OP(=O)(O)OC[C@H]2OC(O)[C@H](O)[C@@H]2O)[C@@H](O)[C@H]1O` (stereo not given in full), for which the IC50 entry in [2] (hek293) is recorded as “Not Active”.

`O=C(O)c1ccccc1Nc1cccc(C(F)(F)F)c1` [FLUFENAMIC ACID]: the IC50 in test [5] was 70 µM.

`CCCCCCNc1c(NC[C@H]2O[C@@H](n3cnc4c(N)ncnc43)[C@H](O)[C@@H]2O)c(=O)c1=O`: in test [1], the inhibition result was “inactive”.

For `Nc1ncnc2c1ncn2[C@@H]1O[C@H](COP(=O)(O)OP(=O)(O)O)[C@@H](O)[C@H]1O`, the inhibition result in test [3] is “inactive”.

As to `Nc1ncnc2c1nc(-c1ccccc1)n2[C@@H]1O[C@H](COP(=O)(O)OP(=O)(O)OC2CCCC2)[C@@H](O)[C@H]1O`, the half-inhibitory concentration (IC50) in test [2] (read-out: IC50) stood at 15 µM. Moreover, in test [1], the inhibition entry was “Active”.

Turning to `Cc1cccc(Nc2ccccc2C(=O)O)c1`, the IC50 in test [13] is 76 µM.

One may read the IC50 as the concentration that inhibits the measured activity by half. Broadly, the EC50 is the concentration giving half of the maximal effect.
